{"source": "ChEMBL document CHEMBL5390295", "about": "“Isolinderalactone Ameliorates the Pathology of Alzheimer's Disease by Inhibiting the JNK Signaling Pathway” (2023)", "key": {"[1]": {"test_system": "PC-12", "test": "Neuroprotective activity against Abeta1-42 induced rat PC12 cells assessed as reduction in LDH release at 10 uM preincubated for 3 hrs followed by Abeta1-42 induction and measured after 24 hrs by LDH release assay", "format": "functional, cell-based", "conditions": "time 27.0 hrs", "how_it_was_run": "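PC12 cells were pretreated 3 h with 10 μM, then incubated 24 h with or without 10 μM Aβ1–42. LDH released into the supernatant was measured.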"}, "[2]": {"test_system": "PC-12", "test": "Induction of apoptosis in Abeta1-42 induced rat PC12 cells assessed as viable cell at 10 uM preincubated for 3 hrs followed by Abeta1-42 induction and measured after 24 hrs by Annexin V-FITC/PI staining based flow cytometry analysis (reference value: 97.8%)", "format": "functional", "conditions": "time 27 hrs"}, "[3]": {"test_system": "PC-12", "test": "Neuroprotective activity in Abeta1-42 induced rat PC12 cells assessed as decrease in cleaved caspase-3 level at 10 uM preincubated for 3 hrs followed by Abeta1-42 induction and measured after 24 hrs", "format": "functional, cell-based", "conditions": "time 27.0 hrs", "how_it_was_run": "(§1)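 Aβ1–42 challenge in PC12 cells was 10 μM for 24 h after 3 h pretreatment at 10 μM. SP600125 (1.25 μM) was added 0.5 h before pretreatment where used. Cells were lysed in RIPA and protein measured by BCA. Blotting used PVDF transfer, 5% BSA/TBST block for 2 h, primaries 1:1000 overnight at 4 °C, and HRP secondary for 2 h. Bcl-2/Bax ratio and band intensities were quantified.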"}, "[4]": {"test_system": "PC-12", "test": "Neuroprotective activity against rat PC12 cells assessed as reversal of Abeta1-42 induced Bax expression at 10 uM preincubated for 3 hrs followed by Abeta1-42 induction and measured after 24 hrs by Western blot analysis", "format": "functional, cell-based", "conditions": "time 27.0 hrs", "how_it_was_run": "as §1"}, "[5]": {"test_system": "PC12", "test": "Restoration of mitochondrial membrane potential in Abeta1-42 induced rat PC12 cells at 10 uM preincubated for 3 hrs followed by Abeta1-42 induction and measured after 24 hrs by JC-1 staining based analysis", "format": "cell-based", "conditions": "time 27.0 hrs", "how_it_was_run": "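PC12 cells pretreated 3 h, then exposed to 10 μM Aβ1–42 oligomer for 24 h. Cells were loaded with JC-1 (10 μg/mL, serum-free medium) for 30 min at 37 °C and washed twice in PBS. Plate-reader fluorescence was read as red (ex 560/em 595) and green (ex 485/em 535); Δψm = red/green ratio, normalized to control. Mean ± SEM, three experiments.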"}, "[6]": {"test_system": "PC-12", "test": "Neuroprotective activity against in Abeta1-42 induced rat PC12 cells assessed as effect on P38MAPK protein level at 10 uM preincubated for 3 hrs followed by Abeta1-42 induction and measured after 24 hrs by Western blot analysis", "format": "functional, cell-based", "conditions": "time 27.0 hrs", "how_it_was_run": "as §1"}, "[7]": {"test_system": "PC-12", "test": "Neuroprotective activity against Abeta1-42 induced rat PC12 cells assessed as increase in cell viability at 10 uM preincubated for 3 hrs followed by Abeta1-42 induction and measured after 24 hrs in the presence of SP600125 by MTT assay", "format": "functional, cell-based", "conditions": "time 27.0 hrs", "how_it_was_run": "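PC12 cells were seeded at 5×10^3/well and pretreated 3 h with test compound (range or 10 μM), with or without SP600125 1.25 μM for 0.5 h beforehand. Cells were then exposed to 10 μM Aβ1–42 oligomers for 24 h. MTT 0.5 mg/mL was added for 3–4 h, formazan dissolved in DMSO, and absorbance read at 570 nm. Viability is given as % of control.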"}, "[8]": {"test_system": "PC-12", "test": "Neuroprotective activity against Abeta1-42 induced rat PC12 cells assessed as effect on Bcl2/Bax ratio level at 10 uM preincubated for 3 hrs followed by Abeta1-42 induction and measured after 24 hrs in the presence of SP600125 by Western blot analysis", "format": "functional, cell-based", "conditions": "time 27.0 hrs", "how_it_was_run": "as §1"}, "[9]": {"test_system": "Mus musculus", "test": "Anti-alzheimer activity against APP/PS1 dE9 double transgenic mouse model assessed as improvement in exploratory behavior at 1 to 10 mg/kg, ip administered once daily for 30 consecutive days measured on day 1 by novel object recognition test", "format": "functional, organism-based", "conditions": "dose 1-10 mg/kg, time 31.0 day", "how_it_was_run": "(§2)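 Same mouse cohort and ip PBS dosing schedule (1 or 10 mg/kg; donepezil 5 mg/kg). Novel object recognition: two objects, 5 min session, with exploration frequency and duration scored within 2–3 cm of objects. After 24 h one object was replaced by a novel object and a second 5 min session was recorded.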"}, "[10]": {"test_system": "Mus musculus", "test": "Anti-alzheimer activity against APP/PS1 dE9 double transgenic mouse model assessed as improvement in exploration time for novel object at 10 mg/kg, ip administered once daily for 30 consecutive days measured on day 2 by novel object recognition test", "format": "functional, organism-based", "conditions": "time 32.0 day", "how_it_was_run": "as §2"}, "[11]": {"test_system": "Mus musculus", "test": "Anti-alzheimer activity against APP/PS1 dE9 double transgenic mouse model assessed as decrease in escape latency at 10 mg/kg, ip administered once daily for 30 consecutive day measured on day 5 by morris water maze test", "format": "functional, organism-based", "conditions": "time 35.0 day", "how_it_was_run": "(§3)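 Female APP/PS1 mice, 10 months old, about 30 g, 10 per group. Dosing was intraperitoneal in 1× PBS, once daily for one month (1 or 10 mg/kg test; 5 mg/kg donepezil). WT and untreated APP/PS1 controls got PBS. Morris water maze: training days 1–4, averaged escape latency. Day-5 probe trial ran 60 s with the platform removed, recording platform crossings and time per quadrant. Mean ± SEM.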"}, "[12]": {"test_system": "Mus musculus", "test": "Anti-alzheimer activity against APP/PS1 dE9 double transgenic mouse model assessed as increase in platform crossings at 10 mg/kg, ip administered once daily for 30 consecutive days […] by morris water maze test", "format": "functional, organism-based", "how_it_was_run": "as §3"}, "[13]": {"test_system": "Mus musculus", "test": "Anti-alzheimer activity in hippocampus of APP/PS1 dE9 double transgenic mouse model assessed as reduction in APP/beta-amyloid level at 10 mg/kg, ip administered once daily for 30 consecutive days by Western blot analysis", "format": "functional, organism-based", "conditions": "time 30.0 day", "how_it_was_run": "(§4)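 Hippocampal homogenates from dosed APP/PS1 mice were extracted in RIPA and protein measured by BCA. Samples were run by SDS electrophoresis, transferred to 0.22 μm PVDF for 90 min, blocked with 5% BSA in TBST for 2 h at RT, and probed with primaries 1:1000 overnight at 4 °C. HRP secondary was applied for 2 h at RT.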"}, "[14]": {"test_system": "Mus musculus", "test": "Anti-alzheimer activity in hippocampus of APP/PS1 dE9 double transgenic mouse model assessed as increase in the level of Map2 at 10 mg/kg, ip administered once daily for 30 consecutive days by Western blot analysis", "format": "functional, organism-based", "conditions": "time 30.0 day", "how_it_was_run": "as §4"}, "[15]": {"test_system": "Mus musculus", "test": "Anti-alzheimer activity in hippocampus of APP/PS1 dE9 double transgenic mouse model as reduction in neuronal apoptosis at 1 to 10 mg/kg, ip administered once daily for 30 consecutive days by immunofluorescence analysis", "format": "functional, organism-based", "conditions": "dose 1-10 mg/kg, time 30.0 day", "how_it_was_run": "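Brains from dosed female APP/PS1 mice (10 months) were fixed in 4% paraformaldehyde at 4 °C for 24–48 h, taken through a sucrose gradient and OCT, and cut into 15 μm sections. Sections were permeabilized with 0.3% Triton X-100, blocked in 10% BSA for 1 h, and incubated with primary antibody overnight at 4 °C (1:200). Secondary was 1:500 for 1 h at 25 °C, with DAPI counterstain and confocal imaging, in triplicate.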"}, "[16]": {"test_system": "Mus musculus", "test": "Anti-alzheimer activity in hippocampus of APP/PS1 dE9 double transgenic mouse model assessed as increase in the level of Bcl-2 at 10 mg/kg, ip administered once daily for 30 consecutive days by Western blot analysis", "format": "functional, organism-based", "conditions": "time 30.0 day", "how_it_was_run": "as §4"}, "[17]": {"test_system": "Mus musculus", "test": "Neuroprotective activity in APP/PS1 dE9 double transgenic mouse model assessed as improvement in spatial memory at 10 mg/kg, ip administered once daily for 30 consecutive days […] by morris water maze test", "format": "functional, organism-based", "conditions": "time 36.0 day", "how_it_was_run": "as §3"}}, "note": "Calls of active or inactive are those of the source. The calls are words filed in the database; no cut-off is given here.", "data": [{"smiles": "C=C[C@@]1(C)Cc2occ(C)c2[C@@H]2OC(=O)C(=C)[C@@H]21", "note": "[ISOLINDERALACTONE]", "values": [{"measurement": "Activity", "setting": "[1]", "result": "Active"}, {"measurement": "Activity", "setting": "[2]", "result": 97.6, "unit": "%"}, {"measurement": "Activity", "setting": "[3]", "result": "Active"}, {"measurement": "Activity", "setting": "[4]", "result": "Active"}, {"measurement": "Activity", "setting": "[5]", "result": "Active"}, {"measurement": "Activity", "setting": "[6]", "result": "inactive"}, {"measurement": "Activity", "setting": "[7]", "result": "inactive"}, {"measurement": "Activity", "setting": "[8]", "result": "inactive"}, {"measurement": "Activity", "setting": "[9]", "result": "Active"}, {"measurement": "Activity", "setting": "[10]", "result": "Active"}, {"measurement": "Activity", "setting": "[11]", "result": "Active"}, {"measurement": "Activity", "setting": "[12]", "result": "Active"}, {"measurement": "Activity", "setting": "[13]", "result": "Active"}, {"measurement": "Activity", "setting": "[14]", "result": "Active"}, {"measurement": "Activity", "setting": "[15]", "result": "Active"}, {"measurement": "Activity", "setting": "[16]", "result": "Active"}, {"measurement": "Activity", "setting": "[17]", "result": "Active"}]}]}
